Experimental data: PMC7238799 (Pulmonary Circulation, 2020)

Assays:
[1] = test system: healthy subjects; experiment: Single ascending dose; type: in vivo, human
In short: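 Subjects received a single oral dose of test compound or identical-appearing placebo capsule and were kept as in-patients. Over seven days, adverse events, vital signs, 12-lead ECG and safety labs (serum chemistry, hematology, urinalysis) were assessed at multiple time points. Data were summarized descriptively by treatment group.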

[2] = Single ascending dose; type: in vivo, human; conditions: for Tmax / AUC(0-inf) / AUC(0-t) / Cmax: both, human, plasma, po
In short: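 Healthy subjects received one oral immediate-release capsule dose of test compound (30–200 µg) or placebo, with food withheld 1 h after dosing. K₂EDTA blood was drawn pre-dose, at 0.25–120 h, then every 24 h through Day 14. Samples were chilled, centrifuged and frozen at –20 ℃. Plasma was assayed by LC-MS/MS (0.03–15.0 ng/mL). Noncompartmental, linear-trapezoidal parameters are reported as mean (SD), with Tmax as median (min–max).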

[3] = total ralinepag, all single doses, n = 24

In the case of `O=C(O)COC[C@H]1CC[C@H](COC(=O)N(c2ccccc2)c2ccc(Cl)cc2)CC1` [ralinepag], the SAEs recorded ([1]; any doses tested) is reported as “no SAEs”, the “Vital signs, ECGs, safety laboratory tests” value ([1]; any single dose level) is reported as “no clinically significant safety issues” and the “Abdominal pain, subjects (%)” value ([1]; single oral dose 30 µg, n = 6) is reported as 0. The “Flushing, subjects (%)” value ([1]; single oral dose 30 µg, n = 6) was 0, the “Headache, subjects (%)” value ([1]; single oral dose 30 µg, n = 6) was 2 (33.3%) and the “Nausea, subjects (%)” value ([1]; single oral dose 30 µg, n = 6) was 0. The “Number of AEs reported” value ([1]; single oral dose 30 µg, n = 6) was 2, the “Pain in jaw, subjects (%)” value ([1]; single oral dose 30 µg, n = 6) was 0 and the “Total (%) subjects with at least one AE” value ([1]; single oral dose 30 µg, n = 6) was 2 (33.3%). The “Vomiting, subjects (%)” value ([1]; single oral dose 30 µg, n = 6) was 0, the “Abdominal pain, subjects (%)” value ([1]; single oral dose 50 µg, n = 6) was 1 (16.7%) and the “Flushing, subjects (%)” value ([1]; single oral dose 50 µg, n = 6) was 0. For the same molecule, the “Headache, subjects (%)” value ([1]; single oral dose 50 µg, n = 6) was 5 (83.3%), the “Nausea, subjects (%)” value ([1]; single oral dose 50 µg, n = 6) was 1 (16.7%) and the “Number of AEs reported” value ([1]; single oral dose 50 µg, n = 6) was 11. For the same molecule, the “Pain in jaw, subjects (%)” value ([1]; single oral dose 50 µg, n = 6) was 2 (33.3%), the “Total (%) subjects with at least one AE” value ([1]; single oral dose 50 µg, n = 6) was 5 (83.3%) and the “Vomiting, subjects (%)” value ([1]; single oral dose 50 µg, n = 6) was 0. For the same molecule, the “Abdominal pain, subjects (%)” value ([1]; single oral dose 100 µg, n = 6) was 1 (16.7%), the “Flushing, subjects (%)” value ([1]; single oral dose 100 µg, n = 6) was 1 (16.7%) and the “Headache, subjects (%)” value ([1]; single oral dose 100 µg, n = 6) was 5 (83.3%). The “Nausea, subjects (%)” value ([1]; single oral dose 100 µg, n = 6) was 2 (33.3%), the “Number of AEs reported” value ([1]; single oral dose 100 µg, n = 6) was 17 and the “Pain in jaw, subjects (%)” value ([1]; single oral dose 100 µg, n = 6) was 3 (50.0%). For the same molecule, the “Total (%) subjects with at least one AE” value ([1]; single oral dose 100 µg, n = 6) was 6 (100%), the “Vomiting, subjects (%)” value ([1]; single oral dose 100 µg, n = 6) was 2 (33.3%) and the “Tolerability of the 200 µg single dose” value ([1]; single oral dose 200 µg) was “not at 200 µg due to AEs of nausea and vomiting”. The “Flushing, subjects (%)” value ([1]; single oral dose 200 µg, n = 6) was 1 (16.7%), the “Headache, subjects (%)” value ([1]; single oral dose 200 µg, n = 6) was 5 (83.3%) and the “Nausea, subjects (%)” value ([1]; single oral dose 200 µg, n = 6) was 3 (50.0%). For the same molecule, the “Number of AEs reported” value ([1]; single oral dose 200 µg, n = 6) was 21, the “Pain in jaw, subjects (%)” value ([1]; single oral dose 200 µg, n = 6) was 1 (16.7%) and the “Total (%) subjects with at least one AE” value ([1]; single oral dose 200 µg, n = 6) was 6 (100%). The “Vomiting, subjects (%)” value ([1]; single oral dose 200 µg, n = 6) was 6 (100%), the Tolerated single dose ([1]; single oral dose, IR capsule, healthy subjects) was “up to 100 µg” and the “Abdominal pain, subjects (%)” value [1, 3] was 3 (12.5%). The “Flushing, subjects (%)” value [1, 3] was 2 (8.3%), the “Headache, subjects (%)” value [1, 3] was 17 (70.8%) and the “Nausea, subjects (%)” value [1, 3] was 6 (25.0%). For the same molecule, the “Number of AEs reported” value [1, 3] was 51, the “Pain in jaw, subjects (%)” value [1, 3] was 6 (25.0%) and the “Total (%) subjects with at least one AE” value [1, 3] was 19 (79.2%). For the same molecule, the “Vomiting, subjects (%)” value [1, 3] was 8 (33.3%), the Tmax [2] was 1 to 1.5 h and the AUC(0-inf) ([2]; 30 ug) was 17.3 ng·h/mL. For the same molecule, the AUC(0-t) ([2]; 30 ug) was 15.9 ng·h/mL, the Cmax ([2]; 30 ug) was 0.949 ng/mL and the Tmax ([2]; 30 ug) was 1 h. It also gave an AUC(0-inf) ([2]; 50 ug) of 22.8 ng·h/mL, an AUC(0-t) ([2]; 50 ug) of 21.5 ng·h/mL and a Cmax ([2]; 50 ug) of 1.49 ng/mL. For the same molecule, the Tmax ([2]; 50 ug) was 1.25 h, the AUC(0-inf) ([2]; 100 ug) was 42.6 ng·h/mL and the AUC(0-t) ([2]; 100 ug) was 41.2 ng·h/mL. For the same molecule, the Cmax ([2]; 100 ug) was 2.65 ng/mL, the Tmax ([2]; 100 ug) was 1.5 h and the AUC(0-inf) ([2]; 200 ug) was 103 ng·h/mL. The AUC(0-t) ([2]; 200 ug) was 101 ng·h/mL, the Cmax ([2]; 200 ug) was 6.17 ng/mL and the Tmax ([2]; 200 ug) was 1.25 h. The “Dose proportionality of Cmax and AUC” value ([2]; single doses from 30 to 200 µg) was “approximately dose proportional”.
